Dynein transport: blocks dynein driven cargo transport along microtubules; AID 1381; 3617.4 mouse cells, GR-EGFP nuclear translocation imaging; test concentration mostly 20 µM; stimulated with dexamethasone, 1 µM; hits give low values; 0.47% of 220,000 active; z-score, hits read low;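 active = plate z-score of nuclear minus cytoplasmic receptor signal below a set negative limit, without overly bright fluorescence or cell loss, cut at about -3.5 in these data, passing the limit was not always enough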;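 also: z-score of nuclear minus cytoplasmic ring GR-EGFP intensity difference per well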
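Also added: dexamethasone, 1.0 µM final. Medium: tet-free, stripped-serum medium. Detection: fixed, Hoechst-stained cells imaged at 10x for EGFP. Read-out: nuclear-to-cytoplasmic GR-EGFP distribution per well. Times: induction 48 h, compound 1 h, agonist 30 min.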
HKDC1 inh: inhibitors of human hexokinase HKDC1. recombinant HKDC1, G6PDH/diaphorase resazurin coupled fluorescence. inhibition, % at 20 µM. 0.16% of 340,000 active. AID 493160;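 active = inhibition above about 35% when tested at 20 µM, limit read from the data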;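 also: plate controls were DMSO wells with enzyme for no effect and DMSO wells lacking enzyme for full effect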
Target sequence (Q2TB90 whole entry, looked up): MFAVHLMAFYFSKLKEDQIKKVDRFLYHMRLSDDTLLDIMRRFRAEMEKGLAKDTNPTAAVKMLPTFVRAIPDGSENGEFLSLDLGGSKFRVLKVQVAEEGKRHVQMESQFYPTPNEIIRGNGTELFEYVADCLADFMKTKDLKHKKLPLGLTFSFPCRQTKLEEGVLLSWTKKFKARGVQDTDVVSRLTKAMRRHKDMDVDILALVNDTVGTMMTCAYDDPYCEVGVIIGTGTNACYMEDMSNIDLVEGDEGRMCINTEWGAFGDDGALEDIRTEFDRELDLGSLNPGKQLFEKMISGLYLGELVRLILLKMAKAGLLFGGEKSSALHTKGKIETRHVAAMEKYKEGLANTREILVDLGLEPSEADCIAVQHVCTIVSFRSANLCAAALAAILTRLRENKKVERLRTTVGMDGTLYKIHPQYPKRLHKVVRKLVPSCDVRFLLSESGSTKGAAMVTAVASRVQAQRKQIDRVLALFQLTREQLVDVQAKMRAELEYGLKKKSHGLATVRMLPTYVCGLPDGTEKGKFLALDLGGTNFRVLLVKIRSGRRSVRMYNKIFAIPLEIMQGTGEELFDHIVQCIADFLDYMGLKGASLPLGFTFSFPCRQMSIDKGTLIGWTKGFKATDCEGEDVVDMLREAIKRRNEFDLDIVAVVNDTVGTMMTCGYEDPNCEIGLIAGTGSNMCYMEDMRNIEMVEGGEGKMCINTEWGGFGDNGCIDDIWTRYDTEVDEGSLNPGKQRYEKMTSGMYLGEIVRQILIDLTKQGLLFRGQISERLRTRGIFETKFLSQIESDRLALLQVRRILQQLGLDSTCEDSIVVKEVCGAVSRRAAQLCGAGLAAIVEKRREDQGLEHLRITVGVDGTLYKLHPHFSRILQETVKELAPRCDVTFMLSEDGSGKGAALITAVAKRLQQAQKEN
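Assay system: recombinant HKDC1 hexokinase; detection: coupled resazurin fluorescence, excitation 525 nm, emission 613 nm; benchmarks: DMSO-plus-enzyme-mix negative control, buffer-substituted positive control; compound dosing: single 20 µM dose; schedule: 90 min at room temperature in dark; also added: glucose plus 1 mM ATP as hexokinase substrates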
Tb hexokinase: T. brucei hexokinase 1 inhibition; inhibition, % at 10 µM; recombinant TbHK1, G6PDH-coupled NADH A340; 0.11% of 220,000 active; AID 1430;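 active = inhibition of 50% or more in the single-dose primary screen; inactive = inhibition below 50%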
PERK inhibitor: inhibitors of human PERK kinase | CHO PERK-DD fusion, SEAP luminescence translation reporter | inhibition, % at 5.6 µM | AID 1416 | 0.17% of 220,000 active;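 active = inhibition above the mean inhibition of all tested compounds plus 3 SD, set separately per screening campaign, cut at about 2.9% in these data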;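 also: PERK kinase domain activated by AP20187 dimerizer at 100 nM; 0% = DMSO with dimerizer and 100% = rapamycin at 8.4 µM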
HSV replic up: HSV replication enhancement. HSV replication augmentation in cells, fold increase. maximum fold increase. 0.005% of 220,000 active. AID 1956; in the data active = maximum fold increase above about 1.5; inconclusive = no clear call, values can overlap the other calls; tested in PC3 cells
Autophagy mod: alters autophagy in cells. MEF GFP-LC3 puncta imaging; test concentration mostly 10 µM. calls only at 10 µM (by protocol). 0.98% of 190,000 active;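 active = percentage of spot-positive cells more than 3 SD above its plate mean, without a fluorescence outlier flag or 80% toxicity; inconclusive = no clear call, values can overlap the other calls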;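 also: spot-positive cell cutoff set from DMSO-treated cells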
* = called active by the depositor; i = inactive; ? = inconclusive; . = not tested or not shown; + = active, no number. The list is not random: actives were taken first. Their share in the collection is about 1.2%.

SMILES	Dynein transport	HKDC1 inh	Tb hexokinase	PERK inhibitor	HSV replic up	Autophagy mod
O=C(O)c1cccc(-n2cccc2/C=C/[N+](=O)[O-])c1	2.7	17.4	0.2	3.2*	i	.
O=[N+]([O-])c1ccccc1N/N=C/c1c[nH]c2ccccc12	-0.681	9.1	-1.9	-1.2	i	i
Cc1cc(NC(=O)c2ccc3c(c2)C(=O)N(C2CCCCC2)C3=O)no1	1.75	-8.6	12.5	0.7	i	+
CN(C)c1ccc(/C=C2\SC(=O)N(CC(O)Cn3c4ccccc4c4ccccc43)C2=O)cc1 (configuration not stated)	-0.665	-6.2	-11.5	-0.2	?	+
CCOc1ccc(Cn2c3ccc(OC)cc3c3nc4ccccc4nc32)cc1OC	-0.807	-3.3	-28.2	-0.3	i	+
CCCCOc1ccc(-c2nnn(CC(=O)NCc3ccco3)n2)cc1	0.741	-11.5	4.9	0.1	i	+
CC(=O)c1ccc(S(=O)(=O)N2CCNC(=O)C2)cc1	.	9.1	.	.	.	.
CC(NC(=O)Cn1cc(Br)c([N+](=O)[O-])n1)c1ccccc1 (configuration not stated)	.	-5.9	.	.	.	.
O=c1c2ccccc2nc2n1CCCCC2	-0.156	-7.8	-2.3	0.5	i	i
CNc1ccc(Br)cc(C(=O)/C=C/c2cc(OC)ccc2OC)c1=O	-4.14*	19.1	-9.9	0.1	i	i
O=c1/c(=C\c2cccn2-c2ccccc2)sc2nc3ccccc3n12	-0.792	-3.7	19.1	1.2	i	+
CC(=O)c1c(C)[nH]c(C(=O)CN2C(=O)NC(C)(c3ccc(C)cc3)C2=O)c1C (configuration not stated)	-0.368	1.7	-7.8	1.0	i	+
Cn1c(=S)oc2ccccc21	-0.811	-5.4	-5.4	2.1	i	.
COc1ccc(-c2oc(=O)c3cc(OC)c(OC)cc3c2C#C[C@]2(O)CC[C@H]3[C@@H]4CCc5cc(OC)ccc5[C@H]4CC[C@@]32C)cc1	.	2.4	.	.	.	.
COc1ccc(-n2nnnc2CNC(=O)c2ccc3c(c2)OCO3)cc1	.	-9.0	.	.	.	.
COc1ccc(-c2cc(C(F)(F)F)c(C#N)c(SCC(=O)Nc3ccccc3C#N)n2)cc1	0.143	-7.3	-0.8	0.6	i	+
CC1C/C(=C/c2ccccn2)C(=O)/C(=C/c2ccccn2)C1 (configuration not stated)	-5.77*	9.0	-19.0	0.1	i	i
Cn1c(Cn2nnc3ccccc32)nnc1SCC(=O)Nc1nccs1	-0.0203	-4.1	-6.5	0.0	i	+
O=C1C2C3c4ccccc4C(c4ccccc43)[C@@H]2C(=O)N1c1cccnc1 (some centres not stated)	-1.27	-9.2	3.1	0.1	i	i
Cc1ccc2nc(/C(C#N)=C\c3ccc([N+](=O)[O-])o3)[nH]c2c1	14.4	12.3	-9.8	-0.1	.	+
CCOC(=O)/C(=N\Nc1ccccc1[N+](=O)[O-])c1csc(N)n1	-0.691	-1.3	1.5	0.3	i	i
CCCCOc1ccc(Br)cc1/C(C)=N/NC1=NCCN1	-0.32	-10.7	4.4	-1.2	i	+
Cn1c(CC(=O)c2ccc(Br)cc2)[n+](C)c2ccccc21	-0.297	-4.3	3.5	0.0	i	+
Cc1ccc(NC(=O)C2COc3ccccc3O2)cc1S(=O)(=O)N1CCOCC1 (configuration not stated)	.	0.7	.	.	.	.
COc1cc(C2c3c(oc4ccccc4c3=O)C(=O)N2c2nccs2)ccc1O (configuration not stated)	3.18	2.5	-20.6	-1.0	i	.
SMILES	Dynein transport	HKDC1 inh	Tb hexokinase	PERK inhibitor	HSV replic up	Autophagy mod
COc1cccc(OC)c1-c1nn2c(-c3cc(-c4ccccc4)n[nH]3)nnc2s1	0.307	43.8*	-17.2	-0.6	i	i
COc1ccc(C(=O)c2sc3nc(-c4ccccc4)ccc3c2N)cc1	-0.816	-7.3	2.5	0.2	?	+
CCOC(=O)C1=C(O)c2ccccc2C(=O)/C1=C\c1ccc(C)cc1	-5.43	67.2*	-4.1	-0.4	?	i
CCOc1ccc(N=C2NC(=O)S/C2=C\c2ccc(OC)cc2)cc1	-0.552	-3.5	-27.0	0.3	i	+
O=C(c1ccc(NS(=O)(=O)c2ccccc2)cc1)N1CCN(c2ccccc2)CC1	.	-3.4	.	.	.	.
O=C(CCNS(=O)(=O)c1cccs1)N1CCCCCC1	3.61	-5.4	8.8	0.3	i	+
Cc1c(C(=O)Nc2cccc(Cl)c2)c2ccccn2c1CCc1ccncc1	-0.346	-5.4	-10.2	-0.3	i	+
COc1cccc(/C=N/NC(=S)Nc2cccc(S(=O)(=O)N(C)C)c2)c1	-0.389	-7.1	5.5	-1.8	i	.
O=[N+]([O-])c1ccc(NN=Cc2cccc([N+](=O)[O-])c2)cc1	.	-4.1	.	.	.	.
CC(=O)c1ccc(Nc2cc(C)nc3c(C)cc(C)cc23)cc1	-0.33	15.8	-22.7	-1.1	i	+
Cn1cc(C(N)=O)c2ccccc21	-0.542	-1.0	0.3	1.0	i	i
N=c1n(CCOc2ccccc2)c2ccccc2n1CCN1CCOCC1	2.58	-3.5	11.3	-0.2	i	+
CNC(=O)C1CC(=O)N(CCc2ccc(OC)c(OC)c2)C(=Nc2ccc(F)cc2)S1 (configuration not stated)	-0.554	-2.9	-0.7	-0.1	i	i
COC(=O)c1ccc(Cn2nc(-c3cc(C)ccc3C)ccc2=O)cc1	.	4.2	.	.	.	.
O=C(O)c1cccc(-n2cccc2/C=C\[N+](=O)[O-])c1	-0.599	-0.1	1.0	0.1	i	i
CC(=O)C1C(c2ccccc2)c2c(noc2C)CC1(C)O (configuration not stated)	-0.361	-0.5	-6.3	3.2*	i	.
COC(=O)c1ccc(C(C(=O)NC2CCCCC2)N(Cc2ccc(F)cc2)C(=O)Cc2cccs2)cc1 (configuration not stated)	-0.771	-5.9	-2.8	0.6	i	i
C/C(=N\NC(=O)c1cc(C2CC2)nc2ccccc12)c1ccc(C)s1	0.374	-4.8	-6.1	-0.9	i	i
Clc1ccc(/C=N/Nc2nnc(Cl)c3ccccc23)cc1	0.308	12.7	-5.6	0.0	i	+
Cc1cccc(C)c1Nc1nnc(SCC(=O)NC(=O)c2cccn2C)s1	-0.686	7.8	3.7	1.0	i	i
CCOc1ccc(C(=O)CCC(=O)N(CC)CC(=O)NCc2ccc(Cl)cc2)cc1	.	-7.5	.	.	.	.
Cc1ccc(Cl)c(NC(=O)COC(=O)c2ccccc2C(=O)c2ccc(Cl)c([N+](=O)[O-])c2)c1Cl	-1.15	-9.2	4.2	0.7	i	+
COC(=O)c1sccc1NC(=O)/C=C/C(=O)O	2.25	-4.0	-5.3	0.1	i	i

Screening results: PubChem, several laboratories
